ChEMBL document CHEMBL4627246, “Pyroglutamide-Based P2X7 Receptor Antagonists Targeting Inflammatory Bowel Disease” (J Med Chem, 2020)
Activity calls are given as the source filed them. Unless noted, the rule behind the calls is not given here.

Assays:
[1] = molecular target: T1, P2X purinoceptor 7 (Homo sapiens) (UniProt Q99572); experiment: Inhibition of human P2X7 expressed in human HEK293 cells assessed as reduction in BzATP-stimulated TO-PRO-3 incorporation at 10 uM preincubated with compound and TO-PRO-3 for 15 mins prior to BzATP addition and measured after 1 hr by Fluo-3AM dye based flow cytometry relative to control; assay type: cell-based
T1 sequence (whole entry): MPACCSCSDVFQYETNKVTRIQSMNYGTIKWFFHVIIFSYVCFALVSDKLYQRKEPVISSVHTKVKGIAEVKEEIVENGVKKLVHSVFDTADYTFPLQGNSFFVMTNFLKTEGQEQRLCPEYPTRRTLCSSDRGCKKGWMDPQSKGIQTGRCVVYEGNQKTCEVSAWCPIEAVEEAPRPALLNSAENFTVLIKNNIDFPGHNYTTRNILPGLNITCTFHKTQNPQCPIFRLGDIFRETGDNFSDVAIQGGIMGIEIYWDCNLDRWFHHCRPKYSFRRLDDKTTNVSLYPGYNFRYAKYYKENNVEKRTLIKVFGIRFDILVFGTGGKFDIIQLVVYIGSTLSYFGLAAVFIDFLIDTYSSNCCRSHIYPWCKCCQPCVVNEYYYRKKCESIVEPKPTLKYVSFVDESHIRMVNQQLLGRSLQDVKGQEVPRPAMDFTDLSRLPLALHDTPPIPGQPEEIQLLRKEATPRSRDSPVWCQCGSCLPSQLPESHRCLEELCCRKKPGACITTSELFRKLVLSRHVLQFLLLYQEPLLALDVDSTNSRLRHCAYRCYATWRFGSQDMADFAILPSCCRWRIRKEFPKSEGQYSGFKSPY
Method in brief: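 HEK-293 cells overexpressing human P2RX7 loaded with Fluo-3 AM, then incubated with TO-PRO-3 (large pore uptake) and propidium iodide (viability) plus compound (10⁻⁵ M single point) for 15 min before BzATP 100 µM. After 1 h, flow cytometry; percentage of Fluo-3/TO-PRO-3 double-positive cells calculated. Mean of n ≥ 2 with positive control.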

[2] = molecular target: T1, P2X purinoceptor 7 (Homo sapiens); experiment: Antagonist activity at P2X7 receptor in human THP-1 cells assessed as inhibition of LPS and BzATP-induced IL-1beta production at 10^-6 mol/L pretreated with compound followed by LPS/BzATP addition and measured after 2 to 6 hrs by ELISA; assay type: cell-based; settings: TDE = time-dependent effect
Method in brief: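 PMA (100nM)-differentiated THP-1 macrophages (RPMI 1640, 10% FCS), 10^6 cells, pretreated with antagonist at […], then challenged with LPS 10 μmol/L and BzATP 70 μmol/L at 37 °C, 5% CO2; IL1β measured by ELISA, including the 6 h point; mean ± SD, P<0.05 significant.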

[3] = molecular target: T2, P2X purinoceptor 1 (Homo sapiens) (UniProt P51575); experiment: Antagonist activity at P2X1 receptor in human platelet assessed as inhibition of thrombin-induced platelet aggregation at 10 '-5 to 10^-6 mol/L pretreated with compound and LPS/BzATP for 10 mins followed by thrombin addition and measured for 8 mins by aggregometry analysis; assay type: cell-based
T2 sequence (whole entry): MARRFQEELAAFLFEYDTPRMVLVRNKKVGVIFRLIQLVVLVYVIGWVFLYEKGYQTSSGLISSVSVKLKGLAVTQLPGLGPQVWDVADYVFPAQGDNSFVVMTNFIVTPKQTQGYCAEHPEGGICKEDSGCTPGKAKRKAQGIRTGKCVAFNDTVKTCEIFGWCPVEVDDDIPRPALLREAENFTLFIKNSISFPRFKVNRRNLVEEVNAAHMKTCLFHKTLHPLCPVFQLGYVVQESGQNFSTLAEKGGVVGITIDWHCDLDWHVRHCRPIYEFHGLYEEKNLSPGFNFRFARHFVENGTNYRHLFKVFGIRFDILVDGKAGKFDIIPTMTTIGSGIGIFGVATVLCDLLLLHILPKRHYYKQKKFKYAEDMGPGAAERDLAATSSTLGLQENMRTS

[4] = Metabolic stability in human liver microsomes assessed as intrinsic clearance at 0.2 mg/ml incubated for 60 mins by UPLC/MS-MS analysis; assay type: ADME, Microsome; settings: read-out: CLH
[5] = molecular target: T1, P2X purinoceptor 7 (Homo sapiens); experiment: Antagonist activity at P2X7 receptor in human THP-1 cells assessed as inhibition of LPS and BzATP-induced IL-1beta production at 10^-5 mol/L pretreated with compound followed by LPS/BzATP addition and measured after 2 to 6 hrs by ELISA; assay type: cell-based
Method in brief: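 THP-1 monocytes grown in RPMI 1640 + 10% FCS, differentiated to macrophages with PMA (100nM); 10^6 cells pretreated with antagonist at 10^-5 mol/L, then exposed to LPS 10 μmol/L plus BzATP 70 μmol/L at 37 °C, 5% CO2; IL1β quantified by ELISA in samples at 2, 4 and 6 h; mean ± SD, significance P<0.05.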

HEK293 = experiment: Cytotoxicity against human HEK293 cells assessed as reduction in cell viability at 10^-5 mol/L incubated for 72 hrs; assay type: cell-based; settings: hek293, 72 h, 10 µM
Method in brief: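 Wild-type and P2RX7-transfected HEK293 cells exposed to compound for 72 hours; viability compared against untreated control.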

P2X purinoceptor 7 = molecular target: T3, P2X purinoceptor 7 (Homo sapiens, UniProt Q99572); experiment: Displacement of [3H]-A804598 from human P2X7 expressed in human HEK293 cell membrane incubated for 1 hr by microplate scintillation counting method; assay type: cell membranes
T3 sequence (Q99572 whole entry): T1 sequence (whole entry)

[6] = Metabolic stability in human liver microsomes assessed as half life at 0.2 mg/ml incubated for 60 mins by UPLC/MS-MS analysis; assay type: ADME, Microsome
[7] = Drug metabolism in mouse measured after 40 mins; assay type: ADME; settings: read-out: Drug metabolism
[8] = Solubility of compound in saline at 1mg/ml; assay type: physicochemical; settings: buffer
[9] = molecular target: T1, P2X purinoceptor 7 (Homo sapiens); experiment: Antagonist activity at P2X7R in human THP1 cells assessed as inhibition of LPS and BzATP-induced ROS production at 10^-5 mol/L pretreated with compound followed by LPS/BzATP addition and measured up to 5 hrs by kinetic chemiluminescence based fluorometric analysis; assay type: cell-based; settings: THP-1
Method in brief: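 PMA-differentiated THP-1 macrophages (10^5 cells) in RPMI 1640 + 10% FBS pretreated with antagonist at 10^-5 mol/L, then LPS 10 μmol/L plus BzATP 70 μmol/L at 37 °C, 5% CO2; horseradish peroxidase (50 μg/mL) and luminol (50 μM) mixture added, chemiluminescence read on a fluorometer; cell-free H2O2 serves as positive control.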

[10] = Metabolic stability in human hepatocytes; assay type: ADME, cell-based, Hepatocyte

O=C(NCCc1ccccc1)[C@@H]1CCC(=O)N1Cc1ccc(Cl)cc1Cl
inhibition [1]: 0%

O=C1N[C@H](C(=O)NCc2ccc(Cl)cc2Cl)C/C1=C\N1CCOCC1
inhibition [1]: 56%

O=C(NCc1ccc(Cl)cc1Cl)[C@@H]1COC(=O)N1c1cccs1
inhibition [1]: 80% | inhibition [2]: Tde | Activity [3]: inactive | microsomal CLint [4]: 663 µL/min/mg | inhibition [5]: Active | Activity (HEK293): Non-Toxic | IC50 (P2X purinoceptor 7): 15100 nM | Ki (P2X purinoceptor 7): 3110 nM | half-life [6]: 1.4 min | metabolised at 40 min [7]: 100% | solubility [8]: Insoluble | inhibition [9]: Active

CN1CCN(/C=C2\C[C@@H](C(=O)NCc3ccc(Cl)cc3Cl)N(c3cccs3)C2=O)CC1
inhibition [1]: 49%

COc1ccc(CN2C(=O)[C@@H]3C/C(=C\N(C)C)C(=O)N3C2N(C)C)c(OC)c1 (some centres undefined)
inhibition [1]: 0%

COc1cc(CNC(=O)[C@@H]2CCC(=O)N2)cc(OC)c1OC
inhibition [1]: inactive

CN(Cc1ccccc1)C(=O)[C@@H]1CCC(=O)N1Cc1ccc(Cl)cc1Cl
inhibition [1]: 0%

COC(=O)[C@@H]1C/C(=C\NCc2ccc(Cl)cc2Cl)C(=O)N1C(=O)OC
inhibition [1]: 99%

O=C(NCc1ccc(Cl)cc1Cl)[C@@H]1CCC(=O)N1Cc1ccccc1
inhibition [1]: 100%

COc1ccc(CN2C(=O)CC[C@H]2C(=O)NCCc2ccccc2)cc1
inhibition [1]: 0%

O=C(NCc1ccc(Cl)cc1Cl)[C@@H]1CCC(=O)N1c1ccccc1
Stability [10]: Unstable | inhibition [1]: 50%

O=C(NCc1ccc(Cl)cc1Cl)[C@@H]1CCC(=O)N1c1cscn1
Stability [10]: Unstable | inhibition [1]: 98% | inhibition [2]: Tde | Activity [3]: inactive | microsomal CLint [4]: 379 µL/min/mg | inhibition [5]: Active | Activity (HEK293): Non-Toxic | IC50 (P2X purinoceptor 7): 384 nM | Ki (P2X purinoceptor 7): 78 nM | half-life [6]: 4.8 min | metabolised at 40 min [7]: 98% | solubility [8]: Insoluble | inhibition [9]: Active

O=C(NCc1ccccc1)[C@@H]1CCC(=O)N1Cc1ccc(Cl)cc1Cl
inhibition [1]: 0%

COc1ccc(NC(=O)[C@@H]2CCC(=O)N2)cc1OC
inhibition [1]: inactive

O=C(NCc1ccc(Cl)cc1Cl)[C@@H]1CCC(=O)N1C(c1ccccc1)c1ccccc1
inhibition [1]: 0%

O=C(NCc1ccc(Cl)cc1Cl)[C@@H]1CCC(=O)N1c1ccc(Cl)cc1
inhibition [1]: 0%

O=C(NCc1ccccc1Cl)[C@@H]1CCC(=O)N1Cc1ccccc1
inhibition [1]: 0%

COc1ccc(CNC(=O)[C@@H]2CCC(=O)N2Cc2ccc(Cl)cc2Cl)c(OC)c1
inhibition [1]: 0%

C[n+]1ccccc1C(=O)NCc1ccc(Cl)cc1Cl.[I-]
inhibition [1]: 0%

CN1C(=O)CC[C@H]1C(=O)NCc1cccc(C(F)(F)F)c1Cl [GSK1482160]
Stability [10]: Stable | inhibition [1]: 98% | inhibition [2]: Tde | microsomal CLint [4]: 2.8 µL/min/mg | inhibition [5]: Active | IC50 (P2X purinoceptor 7): 332 nM | Ki (P2X purinoceptor 7): 68 nM | half-life [6]: 800 min | metabolised at 40 min [7]: 4.4% | solubility [8]: Insoluble | inhibition [9]: Active

O=C(NCc1ccc(Cl)cc1Cl)[C@@H]1CCC(=O)N1c1nccs1
Stability [10]: Unstable | inhibition [1]: 83% | inhibition [2]: Tde | Activity [3]: inactive | microsomal CLint [4]: 253 µL/min/mg | inhibition [5]: Active | Activity (HEK293): Non-Toxic | IC50 (P2X purinoceptor 7): 2380 nM | Ki (P2X purinoceptor 7): 489 nM | half-life [6]: 7.5 min | metabolised at 40 min [7]: 93% | solubility [8]: Insoluble | inhibition [9]: Active

O=C1N[C@H](C(=O)NCc2ccc(Cl)cc2Cl)C/C1=C/NCc1ccc(Cl)cc1Cl
inhibition [1]: 0%

CN(C)/C=C1\C[C@H]2C(=O)N(/C(=C/N(C)C)c3ccncc3)C(N(C)C)N2C1=O (some centres undefined)
inhibition [1]: 0%

O=C(NCc1ccc(Cl)cc1Cl)[C@@H]1CCC(=O)N1C(c1ccc(Cl)cc1)c1ccc(Cl)cc1
inhibition [1]: 0%

O=C(NCc1ccc(Cl)cc1Cl)[C@@H]1CCC(=O)N1c1ccc(Cl)cc1Cl
inhibition [1]: 0%

O=C1N[C@H](C(=O)NCc2ccc(Cl)cc2Cl)C/C1=N\O (stereo in doubt)
inhibition [1]: 52%

O=C(NCc1ccccc1Cl)[C@@H]1CCC(=O)N1c1ccccc1
inhibition [1]: 0%

O=C(NCCc1ccc(Cl)cc1Cl)[C@@H]1CCC(=O)N1c1ccccc1
inhibition [1]: 0%

CN(C)/C=C1\C[C@H]2C(=O)N(Cc3ccc(Cl)cc3Cl)C(N(C)C)N2C1=O (some centres undefined)
inhibition [1]: 24%

CN(C)C(=O)[C@@H]1CCC(=O)N1
inhibition [1]: inactive

O=C(NCC1CCCCC1)[C@@H]1CCC(=O)N1c1ccccc1
inhibition [1]: 0%

Cc1ccc(NC(=O)[C@@H]2CCC(=O)N2c2ccccc2)cc1
inhibition [1]: 0%

CN1C(=O)CC[C@H]1C(=O)NCc1cc(C(F)(F)F)ccc1Cl
inhibition [1]: 0%

COc1ccc(NC(=O)[C@@H]2C/C(=C\N(C)C)C(=O)N2)cc1
inhibition [1]: 0%

COc1ccc(N2C(=O)[C@@H]3C/C(=C\N(C)C)C(=O)N3C2N(C)C)cc1 (some centres undefined)
inhibition [1]: 0%

O=C(NCc1ccccc1Cl)[C@@H]1CCC(=O)N1Cc1ccccc1Cl
inhibition [1]: 0%

COc1ccc(N2C(=O)CC[C@H]2C(=O)NCc2ccc(Cl)cc2Cl)cc1
inhibition [1]: 0%

O=C(NCc1ccccc1Cl)[C@@H]1CCC(=O)N1Cc1ccc(Cl)cc1
inhibition [1]: 0%

O=C(Nc1ccc(Cl)cc1Cl)[C@@H]1CCC(=O)N1Cc1ccccc1Cl
inhibition [1]: 0%

O=C(NCc1ccc(Cl)cc1Cl)[C@@H]1CCC(=O)N1Cc1ccc(Cl)cc1
inhibition [1]: 0%

CCCCCCN1C(=O)[C@@H]2C/C(=C\N(C)C)C(=O)N2C1N(C)C (some centres undefined)
inhibition [1]: 0%

N#Cc1ccc(N2C(=O)CC[C@H]2C(=O)NCc2ccc(Cl)cc2Cl)cc1
inhibition [1]: 0%

CCCCCCN1C(=O)[C@@H]2CCC(=O)N2C1N(C)C (some centres undefined)
inhibition [1]: 0%
